From PubChem
Yeast tox: Inhibitors of S. cerevisiae growth, toxicity; growth inhibition, % at 25 µM (by protocol); 0.3% of 30,000 active; S. cerevisiae wild-type growth, A595 turbidity, 16 h;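 active = mutant and wild-type yeast strains alike exhibit over 30% growth inhibition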;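 also: 0% = untreated cell controls and 100% = YPD media blanks without cells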
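system = S. cerevisiae wild-type or eIF2Bepsilon-R284H mutant strain | buffer or medium = YPD medium | dosing = one dose, 25 µM compound, 0.2% DMSO | schedule = 16 h at 30 °C | measured by = A595 turbidity | evaluation = growth inhibition (%) versus cell controls and blanks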
Yeast eIF2B: modulators of yeast eIF2B activity; S. cerevisiae eIF2B-epsilon R284H, GCN4-lacZ luminescence; inhibition, % at 25 µM (by protocol); 0.91% of 27,000 active; AID 688;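 active = mutant luminescence inhibited past about 50% while wild type luminescence and mutant growth stay under set limits, limit read from the data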
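Times: 16 h growth with compound at 30 °C, 90 min Beta-Glo step; Assay system: yeast eIF2B-epsilon R284H mutant carrying GCN4–beta-galactosidase fusion; Measure: % inhibition of reporter signal and growth versus controls; Dosing: one concentration, 25 µM, 0.25% DMSO; Buffer or medium: YPD yeast growth medium; Measured by: Beta-Glo luminescence plus absorbance at 595 nm.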
An asterisk follows results filed as active; . = no result shown. In the library only some 1% were active in any assay of this set; here they are far more common.

SMILES	Yeast tox	Yeast eIF2B
CN1C(=O)CC2(CC(=O)N(Cc3ccccc3)C2)C1=O (stereo not drawn)	.	61*
COC(=O)C1=C(CSc2nccn2C)NC(=O)NC1c1cc(C)ccc1C (stereo not drawn)	22	.
O=C(c1cccs1)N1CCCC1	0	5
Cc1c(O)c(CN2CCCC2)cc2c1oc(=O)c1ccccc12	-2	58*
Cc1ccc(-n2c(C)cc(C3N=C(N)Nc4nc5ccccc5n43)c2C)c(C)c1 (stereo not drawn)	92*	63
COc1cc(NC(=O)c2ccccc2)c(OC)cc1Cl	9	-3
O=C(Nc1nc(-c2ccc(S(=O)(=O)N3CCCC3)cc2)cs1)c1cccs1	.	5
CC(C)c1cc(C(=O)O)n(-c2ccccc2)n1	7	14
Nc1nnc(C(c2ccccc2)c2ccccc2)s1	19	20
O=C1CC(N2CCN(c3nc4ccccc4s3)CC2)C(=O)N1Cc1cccs1 (stereo not drawn)	73*	-26
Cc1cc(NC(=O)c2ccc(NC(=O)CC(C)C)cc2)no1	27	22
CC(=O)Nc1ccc(C(=O)NC2CCCC2)cc1	-23	51*
Cc1c(C(N)=O)sc2nc(-c3ccccc3)cn12	7	17
CC(=O)/C=C(\C)Nc1ccc(-c2cnc(-c3ccccc3)o2)cc1	-21	70*
NC1=NC(c2cn(-c3ccccc3)nc2-c2cccs2)n2c(nc3ccccc32)N1 (stereo not drawn)	19	33
COc1cccc(C(=O)Nc2cccc(C(=O)N3CCOCC3)c2)c1	9	59*
CCOC(=O)c1cc2c(C(F)(F)F)cc(-c3cccnc3)nc2o1	-8	16
Cc1nc2ccc(-c3ccccc3)cc2o1	32*	5
Cc1ccc(/C=N/N2CCN(Cc3ccc(Cl)cc3)CC2)o1	3	13
C=CCc1c(C)nc(SC(C)C)[nH]c1=O	-13	52*
COc1ccc(CNC(=O)c2cnccn2)cc1	20	14
Cc1ccc(-c2noc(CSc3ccccc3)n2)cc1	8	21
Cc1c(Cl)cccc1NC(=S)NN1CCOCC1	9	8
CCCC(=O)N1CCN(C2=NS(=O)(=O)c3ccccc32)CC1	9	44
CN(CC(=O)NCc1ccncc1)S(=O)(=O)c1ccc(F)cc1	9	.
SMILES	Yeast tox	Yeast eIF2B
CCS(=O)(=O)N1CCN(C(=O)c2ccccc2)CC1	12	11
Brc1cnn(-c2nc(N3CCOCC3)nc(N3CCOCC3)n2)c1	-18	52*
Cc1cc(=O)[nH]c(N=N/C(=N/Nc2ccc(O)cc2)c2ccccc2)n1	-1	50*
CC(=O)Cc1nsc(NC(=O)c2ccc(COc3ccccc3)o2)n1	18	31
CCOc1cc(-c2nc(-c3cc(OC)c(OC)c(OC)c3)no2)cc(OCC)c1OCC	-16	4
CCOC(=O)C(C)c1nc2ccccc2[nH]c1=O (stereo not drawn)	8	33
Cc1ccc(N2CC(C(=O)Nc3nccs3)CC2=O)cc1Cl (stereo not drawn)	-2	.
O=C(c1ccc2c(c1)OCO2)N1CCN(c2ccc(F)cc2)CC1	4	5
CC(=O)c1c(C(C)=O)c(C)n(C2CCCCC2)c1C	7	.
O=C1c2ccccc2C(=O)C1c1ccncc1	20	67*
